# ChEMBL document CHEMBL1629684, “Effects of ravuconazole treatment on parasite load and immune response in dogs experimentally infected with Trypanosoma cruzi” (Antimicrob Agents Chemother, 2010)
# The source made the active and inactive calls.
# Assays:
# Canis familiaris [1] = assay: Toxicity in mongrel dog infected with Trypanosoma cruzi Y assessed as weight loss at 7 mg/kg, po BID for 90 days started 12 to 22 days postinfection measured after 6 months; type: organism-based, Canis lupus familiaris; design: dose 7 mg/kg, route oral; conditions: in vivo, 4383 h
# In short: (§1)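 Body weight gain, in kg, was recorded for infected dogs 1 day and 6 months after the end of oral b.i.d. treatment. Treated animals were compared with infected untreated and noninfected control groups.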
# Canis familiaris [2] = assay: Toxicity in mongrel dog infected with Trypanosoma cruzi Y assessed as weight loss at po BID for 90 days started 12 to 22 days postinfection measured after 1 day; conditions: in vivo, 24 h
# Canis familiaris [3] = assay: Immunostimulatory activity in mongrel dog infected with Trypanosoma cruzi Berenice-78 assessed as reduction in IL10 production in right atrium at 12 mg/kg, po BID after 180 days by semiquantitative RT-PCR; type: functional, organism-based; design: dose 12 mg/kg; conditions: Canis lupus familiaris, Cardiac atrium
# In short: (§2)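 Dogs were euthanized 6 months after the end of treatment. RNA was extracted from the right atrium with acid guanidinium thiocyanate-phenol-chloroform. One microgram was DNase treated and reverse transcribed with oligo(dT) for 1 h at 42°C. IFN-γ or IL-10 cDNA was amplified with 1.5 mM MgCl2: 94°C 5 min, n cycles of 94/57/72°C, final extension 72°C 6 min. Expression was scored semiquantitatively against infected untreated and noninfected dogs.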
# Canis familiaris [4] = assay: Immunostimulatory activity in mongrel dog infected with Trypanosoma cruzi Berenice-78 assessed as reduction in INFgamma production in right atrium at 7 mg/kg, po BID after 180 days by semiquantitative RT-PCR; type: functional, organism-based; design: dose 7 mg/kg; conditions: Canis lupus familiaris, Cardiac atrium; in short: as §2
# Canis familiaris [5] = assay: Immunostimulatory activity in mongrel dog infected with Trypanosoma cruzi Berenice-78 assessed as production of antibody IgG at 12 mg/kg, po BID for 90 days measured up to 30 days by ELISA; type: functional, organism-based; design: dose 12 mg/kg; conditions: Canis lupus familiaris
# In short: (§3)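 Serum was taken before inoculation and then monthly until 6 months posttreatment, and stored at −80°C. ELISA plates were coated with alkaline extract of Y-strain parasites grown to exponential phase in LIT medium. Bound total IgG or IgG2 was detected with peroxidase-labeled anti-dog conjugates and read at 490 nm. Cutoff was the mean absorbance of 10 uninfected dogs plus 2 SD.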
# Trypanosoma cruzi [6] = assay: Antimicrobial activity against Trypanosoma cruzi Berenice-78 infected in mongrel dog assessed as parasite level in blood of dog at 12 mg/kg, po BID started 12 to 22 days postinfection measured after 6 months by PCR analysis; type: functional
# In short: (§4)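 Blood PCR for T. cruzi on treated dogs (n = 5 per group) at 1 and 6 months posttreatment. Each reaction took 2 μl blood DNA template in Tris-HCl pH 9.0, 75 mM KCl, 3.5 mM MgCl2 and 0.2 mM dNTPs. Cycling was 95°C 5 min, then 2 cycles annealing at 30°C, 33 cycles at 40°C, and 72°C 5 min. Products were run on 6% polyacrylamide and silver stained. Reported as rate of positive animals.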
# Canis familiaris [7] = assay: Immunostimulatory activity in mongrel dog infected with Trypanosoma cruzi Y assessed as production of antibody IgG2 at 12 mg/kg, po BID for 90 days measured up to 30 days by ELISA; type: functional, organism-based; design: dose 12 mg/kg; conditions: Canis lupus familiaris; in short: as §3
# Trypanosoma cruzi [8] = assay: Antitrypanosomal activity against Trypanosoma cruzi Y infected in mongrel dog assessed as reduction in parasite-induced intrafascicular collagen deposition at 7 mg/kg, po BID after 180 days […]; type: functional, organism-based; design: dose 7 mg/kg
# Canis familiaris [9] = assay: Toxicity in mongrel dog infected with Trypanosoma cruzi Y assessed as weight loss at 12 mg/kg, po BID for 90 days started 12 to 22 days postinfection measured after 1 day; type: organism-based, Canis lupus familiaris; design: dose 12 mg/kg, route oral; conditions: in vivo, 24 h; in short: as §1
# Trypanosoma cruzi [10] = assay: Antimicrobial activity against Trypanosoma cruzi Berenice-78 infected in mongrel dog assessed as suppression of microbial proliferation at 7 mg/kg, po BID started 12 to 22 days postinfection measured after 1 day; type: functional, organism-based; design: dose 7 mg/kg
# In short: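 Mongrel dogs, 4 months old, dewormed and vaccinated, were inoculated with 2.0 × 10^3 bloodstream trypomastigotes/kg. Oral b.i.d. (q12h) dosing began 12 to 22 days postinfection, once parasitemia appeared. Dosing ran 90 days at 12 mg/kg and 60 days at 7 mg/kg, with 5 dogs per group. Parasitemia was read by fresh-blood examination of marginal ear vein blood from day 10 of infection until parasites were undetectable.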
# Trypanosoma cruzi [11] = assay: Antitrypanosomal activity against Trypanosoma cruzi Berenice-78 infected in mongrel dog assessed as reduction in parasite-induced intrafascicular collagen deposition in right atrium at 7 mg/kg, po BID after 180 days […]; type: functional, organism-based; design: dose 7 mg/kg; conditions: Cardiac atrium
# Trypanosoma cruzi [12] = assay: Antimicrobial activity against Trypanosoma cruzi Berenice-78 infected in mongrel dog assessed as parasite level in blood of dog at 7 mg/kg, po BID started 12 to 22 days postinfection measured after 30 days by PCR analysis; type: functional; in short: as §4
# Trypanosoma cruzi [13] = assay: Antitrypanosomal activity against Trypanosoma cruzi Y infected in mongrel dog assessed as reduction in parasite-induced intrafascicular collagen deposition in right atrium at 12 mg/kg, po BID after 180 days; conditions: Cardiac atrium
# Canis familiaris [14] = assay: Toxicity in mongrel dog infected with Trypanosoma cruzi Y assessed as weight loss at 12 mg/kg, po BID for 90 days started 12 to 22 days postinfection measured after 6 months; type: organism-based, Canis lupus familiaris; design: dose 12 mg/kg, route oral; conditions: in vivo, 4383 h; in short: as §1
smiles,measurement,setting,value
C[C@@H](c1nc(-c2ccc(C#N)cc2)cs1)[C@](O)(Cn1cncn1)c1ccc(F)cc1F [RAVUCONAZOLE],Activity,Canis familiaris [1],Non-toxic
same,Activity,Canis familiaris [2],Non-toxic
same,Activity,Canis familiaris [3],Active
same,Activity,Canis familiaris [4],Active
same,Activity,Canis familiaris [5],Active
same,Activity,Trypanosoma cruzi [6],80%
same,Activity,Canis familiaris [7],Active
same,Activity,Trypanosoma cruzi [8],Active
same,Activity,Canis familiaris [9],Non-toxic
same,Activity,Trypanosoma cruzi [10],Non-toxic
same,Activity,Trypanosoma cruzi [11],Active
same,Activity,Trypanosoma cruzi [12],60%
same,Activity,Trypanosoma cruzi [13],Active
same,Activity,Canis familiaris [14],Non-toxic
